# Laboratory results as given in ChEMBL document CHEMBL1629545, “A morpholino oligomer targeting highly conserved internal ribosome entry site sequence is able to inhibit multiple species of picornavirus” (Antimicrob Agents Chemother, 2008).
# Calls of active or inactive are those of the source. No cut-off for these calls is given here.
# Tests used:
# [1] = tested on: HeLa; experiment: Cytotoxicity against human HeLa cells 10 uM after 24 hrs by MTS assay; assay type: cell-based
# Summary of the method: (§1)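 HeLa cells at ~80% confluence, uninfected, exposed to 1–100 μM PPMO or water (mock) in serum-free DMEM-F-12 (1:1) for 24 h. MTS reagent was added for 4 h and absorbance read at 492 nm. Viability was expressed as percent of water-treated cells (set to 100%), averaged over 12 wells.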
# [2] = tested on: HeLa; experiment: Cytotoxicity against human HeLa cells at 10 uM by MTS assay; assay type: cell-based; summary of the method: as §1
# [3] = tested on: Poliovirus 1; experiment: Antiviral activity against Human poliovirus type 1 infected in Human HeLa cell assessed as inhibition of translation at 10 ug/ml by luciferase reporter gene assay; assay type: functional, organism-based
# Summary of the method: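 In-cell translation control: HeLa cells electroporated with 20 μg PV1-Luc replicon RNA were placed in medium with 10 μg/ml puromycin at 37°C in 5% CO2. Luciferase in lysates was read by luminometer at hourly time points after transfection. Two experiments were averaged.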
# [4] = tested on: Vero; experiment: Cytotoxicity against African green monkey Vero cells at 10 uM after 24 hrs by MTS assay; assay type: cell-based; settings: chlorocebus sabaeus
# [5] = tested on: SK-N-MC; experiment: Cytotoxicity against human SK-N-MC cell at 10 uM after 24 hrs by MTS assay; assay type: cell-based
SMILES,Activity [1],Activity [2],Activity [3],Activity [4],Activity [5]
Cc1cn([C@H]2CNC[C@@H](COP(=O)(N(C)C)N3C[C@@H](COP(=O)(N(C)C)N4C[C@@H](COP(=O)(N(C)C)N5C[C@@H](COP(=O)(N(C)C)N6C[C@@H](COP(=O)(N(C)C)N7C[C@@H](COP(=O)(N(C)C)N8C[C@@H](COP(=O)(N(C)C)N9C[C@@H](COP(=O)(N(C)C)N%10C[C@@H](COP(=O)(N(C)C)N%11C[C@@H](COP(=O)(N(C)C)N%12C[C@@H](COP(=O)(N(C)C)N%13C[C@@H](COP(=O)(N(C)C)N%14C[C@@H](COP(=O)(N(C)C)N%15C[C@@H](COP(=O)(N(C)C)N%16C[C@@H](COP(=O)(N(C)C)N%17C[C@@H](COP(=O)(N(C)C)N%18C[C@@H](COP(=O)(N(C)C)N%19C[C@@H](COP(=O)(N(C)C)N%20C[C@@H](COP(=O)(N(C)C)N%21C[C@@H](COP(=O)(N(C)C)N%22C[C@@H](COP(=O)(N(C)C)N%23CCN(C(=O)CCNC(=O)CCCCCNC(=O)[C@H](CCCNC(=N)N)NC(=O)CCCCCNC(=O)[C@H](CCCNC(=N)N)NC(=O)[C@H](CCCNC(=N)N)NC(=O)CCCCCNC(=O)[C@H](CCCNC(=N)N)NC(=O)[C@H](CCCNC(=N)N)NC(=O)CCCCCNC(=O)[C@H](CCCNC(=N)N)NC(=O)[C@H](CCCNC(=N)N)NC(=O)CCCCCNC(=O)[C@@H](N)CCCNC(=N)N)CC%23)O[C@@H](n%23cc(C)c(=O)[nH]c%23=O)C%22)O[C@@H](n%22cnc%23c(N)ncnc%23%22)C%21)O[C@@H](n%21ccc(N)nc%21=O)C%20)O[C@@H](n%20cnc%21c(=O)[nH]c(N)nc%21%20)C%19)O[C@@H](n%19cnc%20c(=O)[nH]c(N)nc%20%19)C%18)O[C@@H](n%18cc(C)c(=O)[nH]c%18=O)C%17)O[C@@H](n%17cnc%18c(=O)[nH]c(N)nc%18%17)C%16)O[C@@H](n%16cc(C)c(=O)[nH]c%16=O)C%15)O[C@@H](n%15cc(C)c(=O)[nH]c%15=O)C%14)O[C@@H](n%14cc(C)c(=O)[nH]c%14=O)C%13)O[C@@H](n%13cnc%14c(=O)[nH]c(N)nc%14%13)C%12)O[C@@H](n%12ccc(N)nc%12=O)C%11)O[C@@H](n%11cc(C)c(=O)[nH]c%11=O)C%10)O[C@@H](n%10ccc(N)nc%10=O)C9)O[C@@H](n9cc(C)c(=O)[nH]c9=O)C8)O[C@@H](n8cc(C)c(=O)[nH]c8=O)C7)O[C@@H](n7cnc8c(=O)[nH]c(N)nc87)C6)O[C@@H](n6cnc7c(N)ncnc76)C5)O[C@@H](n5cnc6c(N)ncnc65)C4)O[C@@H](n4ccc(N)nc4=O)C3)O2)c(=O)[nH]c1=O (stereo partly specified),Toxic,Non-toxic,inactive,Non-toxic,Non-toxic
COc1ccc(C[C@H](N)C(=O)N[C@H]2[C@@H](O)[C@H](n3cnc4c(N(C)C)ncnc43)O[C@@H]2CO)cc1,–,–,Active,–,–
Cc1cn([C@H]2CN(P(=O)(OC[C@@H]3CN(P(=O)(OC[C@@H]4CN(P(=O)(OC[C@@H]5CN(P(=O)(OC[C@@H]6CN(P(=O)(OC[C@@H]7CN(P(=O)(OC[C@@H]8CN(P(=O)(OC[C@@H]9CN(P(=O)(OC[C@@H]%10CN(P(=O)(OC[C@@H]%11CN(P(=O)(OC[C@@H]%12CNC[C@H](n%13cnc%14c(N)ncnc%14%13)O%12)N(C)C)C[C@H](n%12cnc%13c(N)ncnc%13%12)O%11)N(C)C)C[C@H](n%11cnc%12c(N)ncnc%12%11)O%10)N(C)C)C[C@H](n%10cc(C)c(=O)[nH]c%10=O)O9)N(C)C)C[C@H](n9cc(C)c(=O)[nH]c9=O)O8)N(C)C)C[C@H](n8cnc9c(N)ncnc98)O7)N(C)C)C[C@H](n7cnc8c(N)ncnc87)O6)N(C)C)C[C@H](n6cnc7c(=O)[nH]c(N)nc76)O5)N(C)C)C[C@H](n5ccc(N)nc5=O)O4)N(C)C)C[C@H](n4ccc(N)nc4=O)O3)N(C)C)C[C@@H](COP(=O)(N(C)C)N3C[C@@H](COP(=O)(N(C)C)N4C[C@@H](COP(=O)(N(C)C)N5C[C@@H](COP(=O)(N(C)C)N6C[C@@H](COP(=O)(N(C)C)N7C[C@@H](COP(=O)(N(C)C)N8C[C@@H](COP(=O)(N(C)C)N9C[C@@H](COP(=O)(N(C)C)N%10C[C@@H](COP(=O)(N(C)C)N%11CCN(C(=O)CCNC(=O)CCCCCNC(=O)[C@H](CCCNC(=N)N)NC(=O)CCCCCNC(=O)[C@H](CCCNC(=N)N)NC(=O)[C@H](CCCNC(=N)N)NC(=O)CCCCCNC(=O)[C@H](CCCNC(=N)N)NC(=O)[C@H](CCCNC(=N)N)NC(=O)CCCCCNC(=O)[C@H](CCCNC(=N)N)NC(=O)[C@H](CCCNC(=N)N)NC(=O)CCCCCNC(=O)[C@@H](N)CCCNC(=N)N)CC%11)O[C@@H](n%11cc(C)c(=O)[nH]c%11=O)C%10)O[C@@H](n%10cc(C)c(=O)[nH]c%10=O)C9)O[C@@H](n9cc(C)c(=O)[nH]c9=O)C8)O[C@@H](n8cc(C)c(=O)[nH]c8=O)C7)O[C@@H](n7cc(C)c(=O)[nH]c7=O)C6)O[C@@H](n6cc(C)c(=O)[nH]c6=O)C5)O[C@@H](n5cc(C)c(=O)[nH]c5=O)C4)O[C@@H](n4ccc(N)nc4=O)C3)O2)c(=O)[nH]c1=O (stereo partly specified),Toxic,Non-toxic,inactive,Non-toxic,Non-toxic
Cc1cn([C@H]2CN(P(=O)(OC[C@@H]3CN(P(=O)(OC[C@@H]4CN(P(=O)(OC[C@@H]5CN(P(=O)(OC[C@@H]6CN(P(=O)(OC[C@@H]7CN(P(=O)(OC[C@@H]8CN(P(=O)(OC[C@@H]9CN(P(=O)(OC[C@@H]%10CN(P(=O)(OC[C@@H]%11CN(P(=O)(OC[C@@H]%12CN(P(=O)(OC[C@@H]%13CN(P(=O)(OC[C@@H]%14CN(P(=O)(OC[C@@H]%15CNC[C@H](n%16cnc%17c(=O)[nH]c(N)nc%17%16)O%15)N(C)C)C[C@H](n%15cc(C)c(=O)[nH]c%15=O)O%14)N(C)C)C[C@H](n%14cc(C)c(=O)[nH]c%14=O)O%13)N(C)C)C[C@H](n%13cnc%14c(N)ncnc%14%13)O%12)N(C)C)C[C@H](n%12cnc%13c(N)ncnc%13%12)O%11)N(C)C)C[C@H](n%11ccc(N)nc%11=O)O%10)N(C)C)C[C@H](n%10cnc%11c(N)ncnc%11%10)O9)N(C)C)C[C@H](n9cc(C)c(=O)[nH]c9=O)O8)N(C)C)C[C@H](n8cnc9c(N)ncnc98)O7)N(C)C)C[C@H](n7cnc8c(=O)[nH]c(N)nc87)O6)N(C)C)C[C@H](n6cc(C)c(=O)[nH]c6=O)O5)N(C)C)C[C@H](n5cnc6c(N)ncnc65)O4)N(C)C)C[C@H](n4cc(C)c(=O)[nH]c4=O)O3)N(C)C)C[C@@H](COP(=O)(N(C)C)N3C[C@@H](COP(=O)(N(C)C)N4C[C@@H](COP(=O)(N(C)C)N5C[C@@H](COP(=O)(N(C)C)N6C[C@@H](COP(=O)(N(C)C)N7C[C@@H](COP(=O)(N(C)C)N8C[C@@H](COP(=O)(N(C)C)N9C[C@@H](COP(=O)(N(C)C)N%10CCN(C(=O)CCNC(=O)CCCCCNC(=O)[C@H](CCCNC(=N)N)NC(=O)CCCCCNC(=O)[C@H](CCCNC(=N)N)NC(=O)[C@H](CCCNC(=N)N)NC(=O)CCCCCNC(=O)[C@H](CCCNC(=N)N)NC(=O)[C@H](CCCNC(=N)N)NC(=O)CCCCCNC(=O)[C@H](CCCNC(=N)N)NC(=O)[C@H](CCCNC(=N)N)NC(=O)CCCCCNC(=O)[C@@H](N)CCCNC(=N)N)CC%10)O[C@@H](n%10cnc%11c(=O)[nH]c(N)nc%11%10)C9)O[C@@H](n9ccc(N)nc9=O)C8)O[C@@H](n8cnc9c(N)ncnc98)C7)O[C@@H](n7ccc(N)nc7=O)C6)O[C@@H](n6ccc(N)nc6=O)C5)O[C@@H](n5ccc(N)nc5=O)C4)O[C@@H](n4cnc5c(N)ncnc54)C3)O2)c(=O)[nH]c1=O (stereo partly specified),Toxic,Non-toxic,inactive,Non-toxic,Non-toxic
